Experimental findings from ChEMBL document CHEMBL1139924, “The structure-activity relationship of the series of non-peptide small antagonists for p56lck SH2 domain” (Bioorg Med Chem, 2007) are described below.

Calls of active or inactive are those of the source. The rule behind the calls is not given here. A value given as a limit tells only on which side of the number the result lay.

Data set [1] relates to Jurkat. Put plainly: Inhibition of Jurkat cell activation assessed as blocking of T-cell antigen receptor-induced IL-2 expression at 10 uM by luciferase assay. It counts as functional. The following applies: Homo sapiens. The method in brief: (§1)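 Jurkat T cells (2 × 10⁶) transfected with 2 µg IL-2-luciferase reporter by lipofection. Compounds added 2 h before activation and kept present throughout 16 h stimulation with plate-coated anti-CD3 mAb (5 µg/ml, UCHT1) or […] plus ionomycin (0.5 µg/ml). Cells then washed, lysed and read for luciferase by luminometry. Three independent experiments in duplicate. Cyclosporin A positive control.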

The nature of data set [2]: Partition coefficient, log P of the compound. It counts as physicochemical. The following applies: octanol/water. The gist of the method:
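Shake-flask partition. Compound at 1 mM final in 1-octanol/water with an equal volume of 1-octanol/water added, vortexed 30 min. P is the octanol concentration divided by the aqueous concentration. Three independent experiments in duplicate.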

Data set [3] can be described thus: Inhibition of p56lck SH2 domain by ELISA. Further details: species or system Homo sapiens. The gist of the method:
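Competitive ELISA. Compound plus GST-p56lck SH2 fusion (100 ng/ml) incubated 1 h at room temperature, in duplicate wells. Bound protein detected with rabbit anti-GST, then HRP anti-rabbit and TMB, acid-stopped, A450. Ac-pYEEIE control peptide; IC50 reported.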
On the technique in general: An ELISA detects its analyte on a solid surface through an enzyme-linked reagent.

For data set [4], the system named is Jurkat. As to the kind of experiment: Inhibition of Jurkat cell activation assessed as blocking of T-cell antigen receptor-induced IL-2 expression at 30 uM by luciferase assay. The format is functional. The following applies: Homo sapiens. The method in brief: as §1

`CC(C)(C)OC(=O)[C@@H](Cc1ccc(O)c(O)c1)OC(=O)/C=C/c1ccc(O)c(O)c1`: the inhibition at 10 µM in the data set with Jurkat [1] was 80.7%. Also, in data set [2], the logP came to 2. The same compound registered an IC50 in data set [3] of 127 µM.
Consider `COC(=O)[C@@H](Cc1ccc(OC)c(OC)c1)NC(=O)/C=C/c1ccc(O)c(O)c1`, for which, in the data set on Jurkat [1], the inhibition at 10 µM came out at 9.4%. In data set [2], this compound had a logP of 1.53. The compound also yielded an IC50 in data set [3] above 500 µM.
Take `O=C(/C=C/c1ccc(O)c(O)c1)O[C@H](Cc1ccc(O)c(O)c1)C(=O)O` [ROSMARINIC ACID]: the inhibition at 10 µM with Jurkat [1] stood at 40.4%. The inhibition at 30 µM with Jurkat [4] is 50%. Besides, in data set [2], the logP was determined as 0.834. The compound further yielded an IC50 in data set [3] of 24 µM.
With `NC(Cc1ccc(O)c(O)c1)C(=O)O` (racemic), the inhibition at 10 µM in the data set on Jurkat [1] turned out to be 0.6%. Further, the IC50 in data set [3] was above 500 µM.
For the compound `O=C(CCc1ccc(O)c(O)c1)O[C@H](Cc1ccc(O)c(O)c1)C(=O)O`, in the data set with Jurkat [1], the inhibition at 10 µM was found to be 7.6%. This compound also returned a logP in data set [2] of 0.503. Besides, the IC50 in data set [3] was determined as 15 µM.
As to `O=C(O)/C=C/c1ccc(O)c(O)c1` [CAFFEIC ACID], the inhibition at 10 µM in the data set with Jurkat [1] came out at 2%. In data set [3], the IC50 was above 500 µM.
`COC(=O)[C@@H](Cc1ccc(O)c(O)c1)OC(=O)/C=C/c1ccc(O)c(O)c1` [METHYL ROSMARINATE]: the inhibition at 10 µM in the data set on Jurkat [1] turned out to be 54.7%. In addition, the outcome with Jurkat [4] was Active. The same compound gave a logP in data set [2] of 1.48. This compound also registered an IC50 in data set [3] of 80 µM.
On to `CCOC(=O)[C@@H](Cc1ccc(O)c(O)c1)OC(=O)/C=C/c1ccc(O)c(O)c1` [ETHYL ROSMARINATE], for which, in the data set with Jurkat [1], the inhibition at 10 µM came out at 22.7%. The compound also gave a logP in data set [2] of 1.5. The same compound had an IC50 in data set [3] of 91 µM.
Regarding `COC(=O)[C@@H](Cc1ccc(O)c(O)c1)NC(=O)Cc1ccc(O)c(O)c1`, the inhibition at 10 µM with Jurkat [1] amounted to 23%. Also, the logP in data set [2] stood at 0.138. The compound also returned an IC50 in data set [3] of 21 µM.
The corresponding values for `COC(=O)CCCCCNC(=O)[C@@H](Cc1ccc(O)c(O)c1)OC(=O)/C=C/c1ccc(O)c(O)c1` are 29.4%, 1.68 and above 500 µM.
For the compound `COC(=O)[C@@H](Cc1ccc(O)c(O)c1)NC(=O)/C=C/c1ccc(OC)c(O)c1`, in the data set on Jurkat [1], the inhibition at 10 µM was 5.4%. The compound also gave a logP in data set [2] of 1.37. In addition, in data set [3], the IC50 is above 500 µM.
For `CC(C)OC(=O)[C@@H](Cc1ccc(O)c(O)c1)OC(=O)/C=C/c1ccc(O)c(O)c1`, the inhibition at 10 µM with Jurkat [1] was 86.1%. Moreover, the logP in data set [2] was 1.83. Moreover, the IC50 in data set [3] turned out to be 110 µM.
As to `O=C(CCc1ccc(O)c(O)c1)N[C@H](Cc1ccc(O)c(O)c1)C(=O)O`, the inhibition at 10 µM in the data set on Jurkat [1] amounted to 0%. For the same compound, in data set [2], the logP stood at 0.493. Besides, 13 µM corresponded to half-maximal inhibition in data set [3] (IC50).
For `COC(=O)[C@@H](Cc1ccc(O)c(O)c1)NC(=O)/C=C/c1ccc(OC)c(OC)c1`, the inhibition at 10 µM in the data set on Jurkat [1] worked out at 3.5%. The same compound displayed a logP in data set [2] of 1.52. Also, the concentration for half-maximal inhibition (IC50) in data set [3] is above 500 µM.
As for `COC(=O)[C@@H](Cc1ccc(O)c(O)c1)NC(=O)CCc1ccc(O)c(O)c1`, the inhibition at 10 µM in the data set on Jurkat [1] turned out to be 7.5%. This compound also came in with a logP in data set [2] of 0.344. Besides, in data set [3], the IC50 was 32 µM.
Regarding `O=C(/C=C/c1ccc(O)c(O)c1)N[C@@H](Cc1ccc(O)c(O)c1)C(=O)O`, in the data set with Jurkat [1], the inhibition at 10 µM is 11%. Besides, in data set [2], the logP was found to be 0.731. In data set [3], this compound showed an IC50 of 21 µM.
With `CCCOC(=O)[C@@H](Cc1ccc(O)c(O)c1)OC(=O)/C=C/c1ccc(O)c(O)c1`, the inhibition at 10 µM with Jurkat [1] was 87.5%. The compound further returned a logP in data set [2] of 1.52. Half-maximal inhibition in data set [3] (IC50) was put at 145 µM.
With `O=C(/C=C/c1ccc(O)c(O)c1)N[C@H](Cc1ccc(O)c(O)c1)C(=O)O`, the inhibition at 10 µM in the data set on Jurkat [1] was 10.3%. Further, the logP in data set [2] came to 0.758. The same compound had an IC50 in data set [3] of 20 µM.
For `COC(=O)[C@@H](Cc1ccc(O)c(O)c1)NC(=O)c1ccc(O)c(O)c1`, the inhibition at 10 µM with Jurkat [1] stood at 0.4%. Moreover, in data set [2], the logP was determined as 0.125. In data set [3], this compound displayed an IC50 of 19 µM.
For `COC(=O)[C@@H](Cc1ccc(O)c(O)c1)NC(=O)/C=C/c1ccc(O)c(OC)c1`, the inhibition at 10 µM in the data set on Jurkat [1] was found to be 2.2%. Further, the logP in data set [2] was determined as 1.31. In addition, the IC50 in data set [3] was above 500 µM.
In the case of `COC(=O)[C@@H](Cc1ccc(O)c(O)c1)NC(=O)/C=C/c1ccc(O)c(O)c1`, the inhibition at 10 µM in the data set on Jurkat [1] stood at 61.6%. In data set [2], the logP worked out at 1.39. This compound had an IC50 in data set [3] of 71 µM.

For orientation: inhibition means the percentage by which the read-out fell short of the control. In general, logP refers to the decadic logarithm of the partition coefficient of the neutral form, usually between octanol and water. Low readings indicate a more hydrophilic compound, high ones a more lipophilic compound. Usually IC50 stands for the concentration that inhibits the measured activity by half. Read a high IC50 as weaker potency in that assay.
